Experimental data published in ChEMBL document CHEMBL4680062, “Structure-property studies of an imidazoquinoline chemotype with antitrypanosomal activity” (RSC Med Chem, 2020).

What was measured:
[1] = Intrinsic clearance in Han Wistar rat hepatocytes assessed per million cells at 1 uM by LC/MS/MS analysis; type: ADME, cell-based, Hepatocyte; conditions: read-out: CLH
[2] = Intrinsic clearance in human liver microsomes by LC/MS/MS analysis; type: ADME, Microsome; conditions: read-out: CLH
[3] = 1-Octanol-aquoues buffer distribution coefficient, log D of compound at pH 7.4 by UPLC-MS based shake flask method; type: physicochemical; conditions: 1-octanol/aqueous buffer
[4] = Half life in NMRI mouse at 10 mg/kg, ip measured up to 24 hrs by LC/MS/MS analysis; type: ADME, organism-based; conditions: in vivo
Method in brief: (§1)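 Female NMRI mice (n=3) dosed IP at a target of 10 mg/kg. Vehicle: 1% DMSO and 99% of a 20% Captisol solution in water. Drug levels measured in peripheral blood.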

[5] = Drug exposure in NMRI mouse blood at 10 mg/kg, ip measured after 4 hrs by LC/MS/MS analysis; type: ADME, organism-based; conditions: in vivo; method in brief: as §1
[6] = AUC in NMRI mouse at 10 mg/kg, ip measured up to 24 hrs by LC/MS/MS analysis; type: ADME, organism-based; design: route intraperitoneal, dose 10 mg/kg, time <=24; conditions: in vivo; method in brief: as §1
[7] = Tmax in NMRI mouse at 10 mg/kg, ip measured up to 24 hrs by LC/MS/MS analysis; type: ADME, organism-based; conditions: in vivo; method in brief: as §1
[8] = Drug exposure in NMRI mouse brain at 10 mg/kg, ip measured after 4 hrs by LC/MS/MS analysis; type: ADME, organism-based; conditions: in vivo
[9] = Ratio of drug level in brain to plasma in NMRI mouse at 10 mg/kg, ip measured up to 24 hrs by LC/MS/MS analysis; type: ADME, organism-based; conditions: brain and plasma, read-out: BPR
[10] = Cmax in NMRI mouse at 10 mg/kg, ip measured up to 24 hrs by LC/MS/MS analysis; type: ADME, organism-based; design: route intraperitoneal, dose 10 mg/kg, time <=24; conditions: in vivo; method in brief: as §1

hepatocyte CLint at 1 µM [1]	microsomal CLint [2]	logD [3]	half-life [4]	Drug uptake [5]	AUC at 24 h [6]	Tmax [7]	Drug uptake [8]	Kp at 24 h [9]	Cmax [10]	SMILES
1 µL/min/1e6 cells	3 µL/min/mg	0.1	–	–	–	–	–	–	–	Cn1c(=O)n(C2CCNCC2)c2c3cc(-c4cn[nH]c4)ccc3ncc21
7.9 µL/min/1e6 cells	38 µL/min/mg	3	78 min	Not Active	920 ng·h/mL	30 min	Not Active	0.026	570 ng/mL	Cn1c(=O)n(-c2ccc(C(C)(C)C#N)cc2)c2c3cc(-c4cn[nH]c4)ccc3ncc21
